Data on five molecules can be found in PMC4711262 (Journal of thrombosis and haemostasis : JTH, 2011).

Residues, ends and D or L forms follow the SMILES beside them. *: point of attachment. AMC = Cc1cc(=O)oc2cc(N*)ccc12; Cbz = O=C(OCc1ccccc1)*

The conditions of data set [1]: pH 7.8; cited from earlier work.
In data set [2] the target is T1, DPPIV (Homo sapiens, UniProt P27487). To be noted: cited from earlier work.
Data set [3] concerns the target T1, DPPIV. In words: Enzyme assay with fluorogenic substrate, DPPIV. The class given is biochemical.
The target of data set [4] is T2, POP (Homo sapiens, UniProt P48147).
T2 sequence (P48147 1-710): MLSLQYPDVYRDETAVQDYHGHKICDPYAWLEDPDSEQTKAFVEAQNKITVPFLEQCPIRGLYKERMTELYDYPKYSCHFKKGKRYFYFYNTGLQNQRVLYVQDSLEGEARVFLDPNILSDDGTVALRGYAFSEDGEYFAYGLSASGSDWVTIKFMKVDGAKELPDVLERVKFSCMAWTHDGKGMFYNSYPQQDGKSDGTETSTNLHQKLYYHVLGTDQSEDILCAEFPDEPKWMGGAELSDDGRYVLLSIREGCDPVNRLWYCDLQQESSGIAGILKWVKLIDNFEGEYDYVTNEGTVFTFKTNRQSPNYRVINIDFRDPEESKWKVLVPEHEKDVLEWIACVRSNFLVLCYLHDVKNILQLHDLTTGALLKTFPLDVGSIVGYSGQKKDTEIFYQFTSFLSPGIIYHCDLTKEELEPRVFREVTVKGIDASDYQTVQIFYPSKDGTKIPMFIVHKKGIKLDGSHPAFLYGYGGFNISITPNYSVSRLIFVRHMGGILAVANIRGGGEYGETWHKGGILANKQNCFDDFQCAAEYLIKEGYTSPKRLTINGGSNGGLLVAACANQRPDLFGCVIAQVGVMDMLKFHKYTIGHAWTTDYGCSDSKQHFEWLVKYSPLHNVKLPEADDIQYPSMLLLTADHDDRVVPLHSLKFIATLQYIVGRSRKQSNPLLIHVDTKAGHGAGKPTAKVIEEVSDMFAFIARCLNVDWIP
To be noted: cited from earlier work.

The next data set has as its system APCE and POP. The data set is classed as biochemical, human. To be noted: non-POP-supplemented plasma; 10 μM inhibitor; 100 μM substrate. The gist of the method: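 Pooled plasma from four donors, with or without 0.05 μg added POP, was assayed with 10 μM inhibitor or no inhibitor. Cleavage was compared with uninhibited plasma. Values are mean ± SD of three experiments.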

Data set [5] deals with T2, POP. In words: Enzyme assay with fluorogenic substrate, POP. The class given is biochemical. To be noted: 100 nM inhibitor; in buffer.
The target of a further data set is T3, APCE/FAP (Homo sapiens, UniProt Q12884).
T3 sequence (Q12884 24-760 limits assumed): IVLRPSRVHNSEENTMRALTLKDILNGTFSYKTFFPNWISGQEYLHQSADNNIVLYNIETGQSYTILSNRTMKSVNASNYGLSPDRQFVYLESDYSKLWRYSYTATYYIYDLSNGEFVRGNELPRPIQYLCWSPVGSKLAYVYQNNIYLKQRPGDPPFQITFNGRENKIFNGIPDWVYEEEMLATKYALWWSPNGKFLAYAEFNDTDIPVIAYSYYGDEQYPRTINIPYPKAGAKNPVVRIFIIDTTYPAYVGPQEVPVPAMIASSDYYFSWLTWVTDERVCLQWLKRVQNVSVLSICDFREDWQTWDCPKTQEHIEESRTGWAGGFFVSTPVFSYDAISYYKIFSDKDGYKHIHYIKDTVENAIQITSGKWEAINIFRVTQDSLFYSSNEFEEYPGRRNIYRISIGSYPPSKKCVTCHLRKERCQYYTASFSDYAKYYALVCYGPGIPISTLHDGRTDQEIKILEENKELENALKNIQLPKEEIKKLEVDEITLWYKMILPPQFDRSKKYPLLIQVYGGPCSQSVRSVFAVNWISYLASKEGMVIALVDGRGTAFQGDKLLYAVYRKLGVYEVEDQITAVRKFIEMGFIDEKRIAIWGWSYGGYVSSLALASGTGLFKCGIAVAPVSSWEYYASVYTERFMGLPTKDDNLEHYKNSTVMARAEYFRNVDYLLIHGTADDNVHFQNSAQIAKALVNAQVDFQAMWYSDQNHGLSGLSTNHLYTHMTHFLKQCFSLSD
The data set can be described thus: Enzyme assay with fluorogenic substrate, APCE/FAP. The class given is biochemical. Particulars: 10 μM inhibitor.

T1 sequence (P27487 whole entry, species assumed): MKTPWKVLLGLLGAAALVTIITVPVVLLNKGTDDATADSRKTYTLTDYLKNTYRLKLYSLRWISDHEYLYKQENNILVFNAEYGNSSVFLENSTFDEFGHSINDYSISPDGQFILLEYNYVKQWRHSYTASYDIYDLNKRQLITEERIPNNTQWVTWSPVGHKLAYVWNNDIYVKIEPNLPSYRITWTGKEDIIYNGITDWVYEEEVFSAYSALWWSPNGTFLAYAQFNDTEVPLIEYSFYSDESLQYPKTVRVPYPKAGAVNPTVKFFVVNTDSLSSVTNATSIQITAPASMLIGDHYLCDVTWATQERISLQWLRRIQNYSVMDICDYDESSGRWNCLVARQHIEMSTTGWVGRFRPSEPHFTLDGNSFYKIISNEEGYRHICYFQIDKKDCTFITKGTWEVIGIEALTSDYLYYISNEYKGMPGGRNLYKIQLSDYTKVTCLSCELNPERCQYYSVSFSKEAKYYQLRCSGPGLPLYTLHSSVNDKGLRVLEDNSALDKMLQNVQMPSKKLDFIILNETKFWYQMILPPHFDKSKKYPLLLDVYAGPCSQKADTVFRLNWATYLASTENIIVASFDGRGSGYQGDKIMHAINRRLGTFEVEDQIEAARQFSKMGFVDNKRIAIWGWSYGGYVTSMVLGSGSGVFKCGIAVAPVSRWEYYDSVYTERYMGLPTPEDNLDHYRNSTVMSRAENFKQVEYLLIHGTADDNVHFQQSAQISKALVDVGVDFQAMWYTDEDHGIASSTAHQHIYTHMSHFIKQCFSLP

Turning to `CC(C)[C@H](N)C(=O)N1CCC[C@H]1B(O)O` [Val-boroPro], the “stability of inhibitory activity in aqueous media” value in data set [1] was “rapidly loses inhibitory activity”.
With `Cc1cc(=O)oc2cc(NC(=O)[C@@H]3CCCN3C(=O)CNC(=O)OCc3ccccc3)ccc12` [Z-GP-AMC, benzyloxycarbonyl (Z)-GP-AMC] (Cbz-Gly-Pro-{AMC}), on DPPIV [2], the “cleavage by DPPIV” value is “not cleaved”.
`CC(=O)N[C@@H](CCCNC(=N)N)C(=O)NCC(=O)NCC(=O)N1CCC[C@H]1B(O)O` [Inhibitor no. 2, Ac-Arg-Gly-Gly-L-boroPro] yielded a DPPIV selectivity on DPPIV [3] (Ki(app) (DPPIV)/Ki(app) (APCE/FAP)) of 19.
Regarding `Cc1cc(=O)oc2cc(NC(=O)[C@@H]3CCCN3C(=O)CN)ccc12` [GP-AMC] (H-Gly-Pro-{AMC}), the “cleavage by POP” value at POP [4] is on record as “not cleaved”.
On to acetyl-KLR-L-boroPro, for which the “inhibition of MEPLGRQLTSGP-AMC cleavage in plasma” value in the data set with APCE and POP is “not inhibited”. For the same molecule, at POP [5], the “inhibition of POP” value is “total inhibition”. In addition, the “inhibitory activity towards APCE/FAP” value at APCE/FAP is “no inhibitory activity”. Further, the “inhibitory activity towards DPPIV” value on DPPIV [3] (10 μM inhibitor) is listed as “no inhibitory activity”.
